MC4R antagonist: human MC4R antagonism in cAMP assay; inhibition, % at 6.5 µM; 360,000 tested, 0.48% active; MC4R-expressing cells, MTII-stimulated cAMP, LANCE TR-FRET; AID 540295;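 active = inhibition above its plate's cutoff, the mean of tested wells on that plate plus 3 SD, cut at about 29% in these data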
Target sequence (P32245 whole entry, looked up): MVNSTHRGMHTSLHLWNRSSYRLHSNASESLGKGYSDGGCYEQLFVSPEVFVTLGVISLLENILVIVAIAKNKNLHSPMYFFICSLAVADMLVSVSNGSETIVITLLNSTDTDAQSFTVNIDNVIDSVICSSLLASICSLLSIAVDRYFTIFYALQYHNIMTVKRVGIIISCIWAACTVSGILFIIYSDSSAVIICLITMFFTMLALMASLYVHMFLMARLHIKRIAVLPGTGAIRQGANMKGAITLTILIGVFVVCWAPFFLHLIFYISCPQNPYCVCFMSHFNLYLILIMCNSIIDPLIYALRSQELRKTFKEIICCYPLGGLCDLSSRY
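Material – human MC4R-expressing U2OS cells · Repeats – no replicates · Detection – TR-FRET with Eu-cAMP and labeled anti-cAMP, 671 nm · Times – compound 30 min, challenge 1 h, detection 1 h · Compound – single nominal compound dose of 6.5 µM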
MC4R barr agon: activates human MC4R beta-arrestin recruitment; P32245; 360,000 tested, 0.98% active; U2OS MC4R beta-arrestin complementation, luminescence; percent of melanotan II response, DMSO zero; AID 540308; activation, % at 8.9 µM;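 active = activation above a per-plate cutoff, the mean activation of sample wells on that plate plus 3 SD, cut at about 8% in these data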
PG9 Ab binder: PG9 antibody binding by small molecule; TR-FRET gp120-PG9 antibody binding; inhibition, % at 6.7 µM; 360,000 tested, 0.43% active; in the data active = inhibition above about 8.5%
Rev-erbA mod: modulates human Rev-erb alpha binding to DNA. 370,000 tested, 0.79% active. P20393. AID 1259318. activity, % at 10 µM. Rev-erbα–FITC-DNA binding, fluorescence polarization, 90 min;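 active = activity above about 14%, limit read from the data; passing the limit was not always enough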
NTR1 agonist: activates human neurotensin receptor 1; P30989; 330,000 tested, 0.17% active; NTR1-U2OS beta-arrestin-GFP spot imaging, agonist mode; AID 493036; activation, % at 20 µM;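 active = activation at or above 40% of the spot to cytoplasm intensity ratio, with at least 20 cells analyzed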
PG9 binder conf: confirmation of small molecules binding HIV-1 gp120 antibody PG9; shares compounds with PG9 Ab binder; TR-FRET PG9 antibody binding, biochemical; inhibition, % at 6.7 µM; 1,500 tested, 90% active; AID 651571; in the data active = inhibition above about 9%
PGV04 counter: PGV04 control antibody binding, counter-screen. shares compounds with PG9 Ab binder. inhibition, % at 6.7 µM. 1,500 tested, 95% active. TR-FRET PGV04 antibody-gp120 binding, biochemical. AID 651604; in the data active = inhibition above about 9.5%
PG9 bind DR: PG9 antibody binding, dose response; shares compounds with PG9 Ab binder; TR-FRET PG9 antibody-gp120 binding inhibition; IC50, µM; 95 tested, under 10 active; AID 651848; in the data active = IC50 below about 10 µM
PGV04 DR counter: binds control antibody PGV04 in PG9 counter-screen. shares compounds with PG9 Ab binder. TR-FRET binding to control antibody PGV04. 95 tested, 20% active. IC50, µM
PG126 DR counter: counter-screen for PG9 binders: binding to control antibody PG126 | shares compounds with PG9 Ab binder | TR-FRET binding to antibody PG126, counterscreen | IC50, µM | 95 tested, 20% active
Numbers stand for hits; – = inactive; · = not tested or not shown. Sampled rows, rich in hits. Any-hit rate of the full collection: about 2.5%. Rule as the data show it, unless noted: active = IC50 below about 9 µM; inactive = the rest.

SMILES | MC4R antagonist | MC4R barr agon | PG9 Ab binder | Rev-erbA mod | NTR1 agonist | PG9 binder conf | PGV04 counter | others
CC(C)CCNC(=O)CCCn1c(=O)[nH]c2ccc(Br)cc2c1=O | – | – | – | – | – | · | ·
CN(CCCOC(=O)CC1C=CCC1)C1CN(Cc2cn(Cc3ccccc3Cl)nn2)S(=O)(=O)C1 (stereo not drawn) | · | · | · | – | · | · | ·
NS(=O)(=O)c1ccc(CCNC(=O)c2ccc(-c3ccccc3)cc2)cc1 | – | – | 12.1 | – | – | 21.1 | 13.8 | PG9 bind DR=–;PGV04 DR counter=–;PG126 DR counter=–
O=C(NCC(c1ccc(F)cc1)N1CCOCC1)c1ccc(OCc2ccccc2)cc1 (stereo not drawn) | – | – | 17 | – | – | 17 | 22
Nc1ccc(-c2nc3ccc(-c4nc5ccccc5o4)cc3[nH]2)cc1 | – | – | 10.3 | – | – | 10.3 | 20.5
CC(C)c1c(C(=O)N/N=C/c2ccc(OCc3ccc(F)cc3)cc2)nnn1-c1nonc1N | – | – | – | – | – | · | ·
COc1cc(NC(=O)c2ccc(OC)c([N+](=O)[O-])c2)ccc1NC(=O)c1ccco1 | – | – | – | – | – | · | ·
CCOC(=O)c1c(C)[nH]c(C(=O)CSc2nccc(C)n2)c1C | – | – | 21.9 | – | – | 24.0 | 40.8
COc1ccccc1CCC[C@@H](CCS(=O)(=O)C(C)C)CC1CCCCC1 | · | · | · | – | · | · | ·
NC(CO)c1csc(Nc2ccc(C(F)(F)F)cn2)n1 (stereo not drawn) | – | – | – | – | · | · | ·
CC(C)c1nnc(NC(=O)CCC(=O)NC2CCCCCCC2)s1 | – | – | – | – | – | · | ·
Cc1cc2ccccc2n1CCNC(=O)C1CCCCC1 | – | – | 11 | – | – | – | – | PG9 bind DR=–;PGV04 DR counter=–;PG126 DR counter=–
O=c1oc(-c2ccccc2F)nc2c1cnn2-c1ccccc1 | – | – | 20 | – | – | 49 | 58
O=C(O)c1ccc(-n2ccnc2)c([N+](=O)[O-])c1 | – | – | – | – | – | · | ·
Cc1ccc(C)c(C(=O)Cn2ncc(Cl)c(Cl)c2=O)c1 | – | – | – | – | – | · | ·
O=C(Cn1cccc1C(=O)c1ccccc1)NCCc1ccc(Cl)cc1 | – | – | 9.4 | – | – | – | 10.4
Nc1ncnc(N)c1NC(=O)c1ccccc1 | · | · | – | – | · | · | ·
CN(C(=O)COC(=O)c1cc(-c2ccccc2Cl)nc2ccccc12)C1CCS(=O)(=O)C1 (stereo not drawn) | – | – | – | – | – | · | ·
CC(C)[C@H](NC(=O)c1ccco1)C(=O)N1CCC[C@H]1C(=O)NCc1ccccc1 | · | · | – | – | · | · | ·
CCn1c(CNC(=O)C2CCCCC2)cc2ccccc21 | – | – | 32 | – | – | 16 | 23
Cc1cc2cc(CN3C(=O)c4ccccc4C3=O)ccc2n1C | – | – | 31 | – | – | 39 | 63
Cc1nc(N2CCC(C)CC2)c2c(C)c(C(=O)Nc3ccc(C(F)(F)F)cc3)sc2n1 | – | – | 42 | – | – | – | 11
CCC[C@H]1[C@@H](OC(=O)NCc2cccc(Cl)c2)CC[C@@]23CCCN2C(=O)CCC[C@@H]13 | · | · | · | – | · | · | ·
C[C@H]1[C@@H](C(=O)N2CCCC2)Cc2nc3ccccc3nc2C[C@@H]1c1ccccc1 | · | · | · | – | · | · | ·
CCc1c(C(=O)O)[nH]c2ccc(Br)cc12 | – | – | 13.5 | – | – | 26.0 | 27.1
SMILES | MC4R antagonist | MC4R barr agon | PG9 Ab binder | Rev-erbA mod | NTR1 agonist | PG9 binder conf | PGV04 counter | others
COc1cccc(/C=N/NC(=O)c2ccc(OCc3cccc(Br)c3)cc2)c1 | – | – | – | – | – | · | ·
Cc1cc2sc(C(=O)O)c(C)c2s1 | – | – | 16 | – | – | 21 | 28
O=C(COC(=O)c1ccccc1-n1cnnn1)c1ccc(Br)cc1 | – | – | 10.3 | – | – | 10.7 | 16.2
COc1ccc(C(=O)COC(=O)c2cccc(-n3cnnn3)c2)c(OC)c1 | – | – | 17.6 | – | – | – | –
Cc1cc(NC(=O)CSc2nc(C3CC3)nc3sc(C)c(C)c23)no1 | – | – | 8.9 | – | – | 13.1 | 12.0 | PG9 bind DR=–;PGV04 DR counter=–;PG126 DR counter=–
O=[N+]([O-])c1ccc(N2CCN(Cc3ccc4c(c3)OCO4)CC2)nc1 | – | – | – | – | – | · | ·
CCCc1nnc(NC(=S)Nc2ccccc2)s1 | – | – | 11 | – | – | 10 | 13
O=P(c1ccccc1)(c1ccccc1)c1cnc2ccccn12 | · | · | · | – | · | · | ·
Cc1ccc(-c2c3c([nH]c(=S)c2C#N)CCCC3)o1 | – | – | 16 | – | – | 8.7 | – | PG9 bind DR=–;PGV04 DR counter=–;PG126 DR counter=–
CCOC(=O)Cn1c(=NC(=O)c2sc3ccccc3c2Cl)sc2cc(S(N)(=O)=O)ccc21 | – | – | 9.9 | – | · | 12 | 28
CCOc1c(Cl)cnn(-c2ccc(C)cc2)c1=O | – | – | – | – | – | · | ·
CC(C)(C)C1CCc2c(sc(NC(=O)c3cc(C4CC4)on3)c2C#N)C1 (stereo not drawn) | – | – | – | – | – | · | ·
O=C(O)c1ccccc1CSc1nnc2c(n1)[nH]c1ccccc12 | – | – | 11 | – | – | 21 | 24
COC(=O)Cn1c(=NC(=O)c2sc3ccccc3c2Cl)sc2cc(S(N)(=O)=O)ccc21 | – | – | 11 | – | – | 22 | 28
CC(=O)NC(CSc1cc(C)nc2ccc(Br)cc12)C(=O)O (stereo not drawn) | – | – | 20.7 | – | – | 34.5 | 49.7
O=C(c1cc(=O)c2ccccc2o1)N(Cc1ccccc1)C1CCS(=O)(=O)C1 (stereo not drawn) | – | – | – | – | – | · | ·
COC(=O)C1=C(C)N(Cc2ccccc2C(F)(F)F)C(=NCc2ccccc2C(F)(F)F)NC1c1ccc(C(F)(F)F)cc1 (stereo not drawn) | · | · | – | – | · | · | ·
O=c1[nH]c2ccccc2cc1CN(c1ccccc1)S(=O)(=O)c1ccccc1 | – | – | 18.2 | – | – | 25.0 | 26.7
CCN1C(=O)C2(C(C#N)=C(N)Oc3n[nH]c(-c4ccccc4)c32)c2ccccc21 (stereo not drawn) | – | – | – | – | – | · | ·
COc1ccc(C(F)(F)F)cc1NC(=O)C(OC(=O)CNC(=O)c1ccccc1)c1ccccc1 (stereo not drawn) | · | · | · | – | · | · | ·
Cc1ccc(Oc2nc(-c3ccccc3)ncc2S(=O)(=O)c2ccc(C)cc2)cc1 | – | – | – | – | – | · | ·
O=C(CCCn1c(=O)[nH]c2ccc(Br)cc2c1=O)NCc1ccc(Cl)cc1 | – | – | 15.8 | – | – | 18.4 | 32.5
